Data published in ChEMBL document CHEMBL4184251, “Potentiation of the activity of β-lactam antibiotics by farnesol and its derivatives” (Bioorg Med Chem Lett, 2018).
In brackets after ≈: the same amount, converted by molar mass.

Assays:
Staphylococcus aureus [1] = test: Potentiation of oxacillin-induced antimicrobial activity against methicillin-resistant Staphylococcus aureus NRS123 at 256 ug/ml relative to oxacillin alone; type: functional
Staphylococcus aureus [2] = test: Potentiation of oxacillin-induced antimicrobial activity against methicillin-resistant Staphylococcus aureus NRS70 at 256 ug/ml relative to oxacillin alone; type: functional
Staphylococcus aureus [3] = test: Potentiation of ampicillin-induced antimicrobial activity against methicillin-resistant Staphylococcus aureus NRS100 at 256 ug/ml (reference value: ampicillin alone MIC = 16 ug/ml); type: functional
Staphylococcus aureus [4] = test: Potentiation of ampicillin-induced antimicrobial activity against methicillin-resistant Staphylococcus aureus NRS123 at 256 ug/ml relative to ampicillin alone; type: functional
Staphylococcus aureus [5] = test: Potentiation of oxacillin-induced antimicrobial activity against methicillin-resistant Staphylococcus aureus NRS70 at 256 ug/ml by checkerboard assay; type: functional
Summary of the method: (§1)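 Checkerboard combination of oxacillin with the farnesol-type compound. Synergy scored by the fractional inhibitory concentration index (FICI).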

Staphylococcus aureus [6] = test: Potentiation of oxacillin-induced antimicrobial activity against methicillin-resistant Staphylococcus aureus NRS70 at 256 ug/ml (reference value: oxacillin alone MIC = 32 ug/ml); type: functional
Staphylococcus aureus [7] = test: Antimicrobial activity against methicillin-susceptible Staphylococcus aureus ATCC 29213 by micro-dilution method; type: functional
Summary of the method: (§2)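 Broth microdilution MIC in cation-adjusted Mueller-Hinton II medium supplemented with 1% Tween-80 (CAMHB-T), needed to disperse the farnesol-type compounds. Compounds tested from 2 to 2048 μg/mL.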

Staphylococcus aureus [8] = test: Potentiation of ampicillin-induced antimicrobial activity against methicillin-susceptible Staphylococcus aureus ATCC 29213 at 256 ug/ml relative to ampicillin alone; type: functional
Staphylococcus aureus [9] = test: Potentiation of oxacillin-induced antimicrobial activity against methicillin-resistant Staphylococcus aureus NRS100 at 256 ug/ml relative to oxacillin alone; type: functional
Staphylococcus aureus [10] = test: Antimicrobial activity against methicillin-resistant Staphylococcus aureus NRS70 by micro-dilution method; type: functional; summary of the method: as §2
Staphylococcus aureus [11] = test: Antimicrobial activity against methicillin-resistant Staphylococcus aureus NRS100 by micro-dilution method; type: functional; summary of the method: as §2
Staphylococcus aureus [12] = test: Potentiation of ampicillin-induced antimicrobial activity against methicillin-resistant Staphylococcus aureus NRS70 at 256 ug/ml relative to ampicillin alone; type: functional
Staphylococcus aureus [13] = test: Potentiation of ampicillin-induced antimicrobial activity against methicillin-resistant Staphylococcus aureus NRS70 at 256 ug/ml (reference value: ampicillin alone MIC = 16 ug/ml); type: functional
[14] = Solubility in aqueous solution; type: physicochemical; settings: buffer
Staphylococcus aureus [15] = test: Potentiation of oxacillin-induced antimicrobial activity against methicillin-resistant Staphylococcus aureus NRS100 at 256 ug/ml by checkerboard assay; type: functional; summary of the method: as §1
Staphylococcus aureus [16] = test: Potentiation of ampicillin-induced antimicrobial activity against methicillin-resistant Staphylococcus aureus NRS100 at 256 ug/ml relative to ampicillin alone; type: functional
Staphylococcus aureus [17] = test: Potentiation of oxacillin-induced antimicrobial activity against methicillin-resistant Staphylococcus aureus NRS100 at 256 ug/ml (reference value: oxacillin alone MIC = >256 ug/ml); type: functional
Staphylococcus aureus [18] = test: Potentiation of ampicillin-induced antimicrobial activity against methicillin-susceptible Staphylococcus aureus ATCC 29213 at 256 ug/ml (reference value: ampicillin alone MIC = 0.5 ug/ml); type: functional
Staphylococcus aureus [19] = test: Potentiation of oxacillin-induced antimicrobial activity against methicillin-susceptible Staphylococcus aureus ATCC 29213 at 256 ug/ml (reference value: oxacillin alone MIC = 0.4 ug/ml); type: functional
Staphylococcus aureus [20] = test: Potentiation of ampicillin-induced antimicrobial activity against methicillin-resistant Staphylococcus aureus NRS123 at 256 ug/ml (reference value: ampicillin alone MIC = 12 ug/ml); type: functional
Staphylococcus aureus [21] = test: Potentiation of oxacillin-induced antimicrobial activity against methicillin-susceptible Staphylococcus aureus ATCC 29213 at 256 ug/ml relative to oxacillin alone; type: functional
Staphylococcus aureus [22] = test: Potentiation of oxacillin-induced antimicrobial activity against methicillin-resistant Staphylococcus aureus NRS123 at 256 ug/ml (reference value: oxacillin alone MIC = 24 ug/ml); type: functional
Staphylococcus aureus [23] = test: Antimicrobial activity against methicillin-resistant Staphylococcus aureus NRS123 by micro-dilution method; type: functional; summary of the method: as §2
Staphylococcus aureus [24] = test: Potentiation of ampicillin-induced antimicrobial activity against methicillin-susceptible Staphylococcus aureus ATCC 29213 at 1000 ug/ml (reference value: ampicillin alone MIC = 0.5 ug/ml); type: functional
Staphylococcus aureus [25] = test: Potentiation of oxacillin-induced antimicrobial activity against methicillin-resistant Staphylococcus aureus NRS100 relative to untreated oxacillin alone; type: functional
Staphylococcus aureus [26] = test: Potentiation of ampicillin-induced antimicrobial activity against methicillin-susceptible Staphylococcus aureus ATCC 29213 at 1000 ug/ml relative to ampicillin alone; type: functional
Staphylococcus aureus [27] = test: Potentiation of ampicillin-induced antimicrobial activity against methicillin-resistant Staphylococcus aureus NRS100 at 1000 ug/ml relative to ampicillin alone; type: functional
Staphylococcus aureus [28] = test: Potentiation of oxacillin-induced antimicrobial activity against methicillin-resistant Staphylococcus aureus NRS100 at 1000 ug/ml (reference value: oxacillin alone MIC = >256 ug/ml); type: functional
Staphylococcus aureus [29] = test: Potentiation of oxacillin-induced antimicrobial activity against methicillin-resistant Staphylococcus aureus NRS70 at 1000 ug/ml by checkerboard assay; type: functional; summary of the method: as §1
Staphylococcus aureus [30] = test: Potentiation of oxacillin-induced antimicrobial activity against methicillin-susceptible Staphylococcus aureus ATCC 29213 at 1000 ug/ml (reference value: oxacillin alone MIC = 0.4 ug/ml); type: functional
Staphylococcus aureus [31] = test: Potentiation of oxacillin-induced antimicrobial activity against methicillin-resistant Staphylococcus aureus NRS70 at 1000 ug/ml relative to oxacillin alone; type: functional
Staphylococcus aureus [32] = test: Potentiation of oxacillin-induced antimicrobial activity against methicillin-resistant Staphylococcus aureus NRS123 at 1000 ug/ml relative to oxacillin alone; type: functional
Staphylococcus aureus [33] = test: Potentiation of oxacillin-induced antimicrobial activity against methicillin-resistant Staphylococcus aureus NRS100 at 1000 ug/ml relative to oxacillin alone; type: functional
Staphylococcus aureus [34] = test: Potentiation of ampicillin-induced antimicrobial activity against methicillin-resistant Staphylococcus aureus NRS70 at 1000 ug/ml (reference value: ampicillin alone MIC = 16 ug/ml); type: functional
Staphylococcus aureus [35] = test: Potentiation of ampicillin-induced antimicrobial activity against methicillin-resistant Staphylococcus aureus NRS100 relative to untreated ampicillin alone; type: functional
Staphylococcus aureus [36] = test: Potentiation of oxacillin-induced antimicrobial activity against methicillin-resistant Staphylococcus aureus NRS70 relative to untreated oxacillin alone; type: functional
Staphylococcus aureus [37] = test: Potentiation of oxacillin-induced antimicrobial activity against methicillin-resistant Staphylococcus aureus NRS100 at 1000 ug/ml by checkerboard assay; type: functional; summary of the method: as §1
Staphylococcus aureus [38] = test: Potentiation of oxacillin-induced antimicrobial activity against methicillin-resistant Staphylococcus aureus NRS70 at 1000 ug/ml (reference value: oxacillin alone MIC = 32 ug/ml); type: functional
Staphylococcus aureus [39] = test: Potentiation of oxacillin-induced antimicrobial activity against methicillin-resistant Staphylococcus aureus NRS123 at 1000 ug/ml (reference value: oxacillin alone MIC = 24 ug/ml); type: functional
Staphylococcus aureus [40] = test: Potentiation of ampicillin-induced antimicrobial activity against methicillin-resistant Staphylococcus aureus NRS123 at 1000 ug/ml relative to ampicillin alone; type: functional
Staphylococcus aureus [41] = test: Potentiation of oxacillin-induced antimicrobial activity against methicillin-susceptible Staphylococcus aureus ATCC 29213 at 1000 ug/ml relative to oxacillin alone; type: functional
Staphylococcus aureus [42] = test: Potentiation of ampicillin-induced antimicrobial activity against methicillin-resistant Staphylococcus aureus NRS123 at 1000 ug/ml (reference value: ampicillin alone MIC = 12 ug/ml); type: functional
Staphylococcus aureus [43] = test: Potentiation of ampicillin-induced antimicrobial activity against methicillin-resistant Staphylococcus aureus NRS70 relative to untreated ampicillin alone; type: functional
Staphylococcus aureus [44] = test: Potentiation of ampicillin-induced antimicrobial activity against methicillin-resistant Staphylococcus aureus NRS100 at 1000 ug/ml (reference value: ampicillin alone MIC = 16 ug/ml); type: functional
Staphylococcus aureus [45] = test: Potentiation of ampicillin-induced antimicrobial activity against methicillin-resistant Staphylococcus aureus NRS70 at 1000 ug/ml relative to ampicillin alone; type: functional

In the case of `CC(C)=CCC/C(C)=C/CC/C(C)=C/CNP(O)(O)=S`, the “fold change (FC)” value (Staphylococcus aureus [1]) is reported as 1.5, the “fold change (FC)” value (Staphylococcus aureus [2]) is reported as 32 and the MIC (Staphylococcus aureus [3]) is reported as 3 µg/mL. The “fold change (FC)” value (Staphylococcus aureus [4]) was 1.5, the “fractional inhibitory concentration index (FICI)” value (Staphylococcus aureus [5]) was 0.53 - 1.13 and the MIC (Staphylococcus aureus [6]) was 1 µg/mL. For the same compound, the MIC (Staphylococcus aureus [7]) was 512 µg/mL (≈ 1.61 mM), the “fold change (FC)” value (Staphylococcus aureus [8]) was 1 and the “fold change (FC)” value (Staphylococcus aureus [9]) was greater than 128. The MIC (Staphylococcus aureus [10]) was 512 µg/mL (≈ 1.61 mM), the MIC (Staphylococcus aureus [11]) was 512 µg/mL (≈ 1.61 mM) and the “fold change (FC)” value (Staphylococcus aureus [12]) was 2.7. The MIC (Staphylococcus aureus [13]) was 6 µg/mL, the solubility [14] was “Soluble” and the “fractional inhibitory concentration index (FICI)” value (Staphylococcus aureus [15]) was 0.53 - 1.13. For the same compound, the “fold change (FC)” value (Staphylococcus aureus [16]) was 5.3, the MIC (Staphylococcus aureus [17]) was 2 µg/mL and the MIC (Staphylococcus aureus [18]) was 0.5 µg/mL. The MIC (Staphylococcus aureus [19]) was 0.4 µg/mL, the MIC (Staphylococcus aureus [20]) was 8 µg/mL and the “fold change (FC)” value (Staphylococcus aureus [21]) was 1. It also gave an MIC (Staphylococcus aureus [22]) of 16 µg/mL and an MIC (Staphylococcus aureus [23]) of 512 µg/mL (≈ 1.61 mM).
For `CC(C)=CCC/C(C)=C/CC/C(C)=C/CO` [FARNESOL], the MIC (Staphylococcus aureus [24]) was 0.5 µg/mL, the “fold change (FC)” value (Staphylococcus aureus [25]) was greater than 64 and the “fold change (FC)” value (Staphylococcus aureus [26]) was 1. For the same compound, the “fold change (FC)” value (Staphylococcus aureus [27]) was 4, the MIC (Staphylococcus aureus [7]) was 2050 µg/mL (≈ 9.21 mM) and the MIC (Staphylococcus aureus [28]) was 8 µg/mL. For the same compound, the “fractional inhibitory concentration index (FICI)” value (Staphylococcus aureus [29]) was 0.53 - 1.13, the MIC (Staphylococcus aureus [30]) was 0.5 µg/mL and the MIC (Staphylococcus aureus [10]) was 2050 µg/mL (≈ 9.21 mM). For the same compound, the MIC (Staphylococcus aureus [11]) was 2050 µg/mL (≈ 9.21 mM), the “fold change (FC)” value (Staphylococcus aureus [31]) was 2.7 and the “fold change (FC)” value (Staphylococcus aureus [32]) was 12. The “fold change (FC)” value (Staphylococcus aureus [33]) was greater than 32, the MIC (Staphylococcus aureus [34]) was 4 µg/mL and the “fold change (FC)” value (Staphylococcus aureus [35]) was 24. The “fold change (FC)” value (Staphylococcus aureus [36]) was 96, the “fractional inhibitory concentration index (FICI)” value (Staphylococcus aureus [37]) was 0.53 - 1.13 and the MIC (Staphylococcus aureus [38]) was 12 µg/mL. For the same compound, the MIC (Staphylococcus aureus [39]) was 2 µg/mL, the “fold change (FC)” value (Staphylococcus aureus [40]) was 4 and the “fold change (FC)” value (Staphylococcus aureus [41]) was 0.8. The MIC (Staphylococcus aureus [42]) was 3 µg/mL, the “fold change (FC)” value (Staphylococcus aureus [43]) was 256 and the MIC (Staphylococcus aureus [44]) was 4 µg/mL. The “fold change (FC)” value (Staphylococcus aureus [45]) was 4 and the MIC (Staphylococcus aureus [23]) was 2050 µg/mL (≈ 9.21 mM).
